In the library only some 3.3% were active in any assay of this set; here they are far more common.
CendR NRP1 mod – alters CendR peptide binding to human NRP-1; O14786; 360,000 compounds, 0.85% hits; inhibition, % at 25 µM; FAM-RPARPAR peptide binding to NRP-1, fluorescence polarization;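 active = inhibition or corrected inhibition above about 18%, plus a signal ratio from 0.5 to 1.5, limit read from the data, passing the limit was not always enough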
SENP8 block-1 – SENP8 (human) protease inhibition. Q96LD8. recombinant SENP8, Nedd8 substrate fluorescence. inhibition, % at 20 µM. 360,000 compounds, 0.64% hits. AID 602440; in the data active = inhibition mostly above about 40%, no sharp cut-off; inactive = mostly below about 27%
SENP1 FRET inh – inhibitors of human SENP1 SUMO protease catalytic domain. Q9P0U3. recombinant SENP1 catalytic domain, CyPet-SUMO1-YPet FRET cleavage. inhibition, % at 10 µM. 360,000 compounds, 0.21% hits;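 active = inhibition at least 30% at 10 µM, raw YFP signal under a set limit, fluorescence ratio 0.5 to 1.5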
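Assay system: hSENP1 catalytic domain, recombinant. Amount: SENP1 enzyme, 20 pM final. Schedule: 50 min reaction, RT, dark. Technique: FRET, CFP and YFP emission. Control set: no-enzyme wells low, DMSO-plus-enzyme wells high control.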
SENP8 block-2 – inhibitors of human SENP8 protease; purified SENP8, Z-RLRGG-aminoluciferin cleavage, luminescence; 330,000 compounds, 1.2% hits; AID 2540; inhibition, % at 10 µM; in the data active = inhibition above about 50%
SENP7 inh – inhibitors of human SENP7 protease; Q9BQF6; recombinant SENP7, Z-RLRGG-aminoluciferin luminescence, 40 min; inhibition, % at 5 µM; 330,000 compounds, 1.5% hits; AID 434973;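 active = inhibition above about 50% at the single test dose, limit read from the data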
SENP6 inh – inhibitors of human SENP6 protease; Q9GZR1; Recombinant SENP6 catalytic domain, aminoluciferin luminescence; inhibition, % at 10 µM; 330,000 compounds, 1.8% hits;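 active = inhibition above about 50% at the single tested dose, limit read from the data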
Target sequence (Q9GZR1 628-1112 limits assumed): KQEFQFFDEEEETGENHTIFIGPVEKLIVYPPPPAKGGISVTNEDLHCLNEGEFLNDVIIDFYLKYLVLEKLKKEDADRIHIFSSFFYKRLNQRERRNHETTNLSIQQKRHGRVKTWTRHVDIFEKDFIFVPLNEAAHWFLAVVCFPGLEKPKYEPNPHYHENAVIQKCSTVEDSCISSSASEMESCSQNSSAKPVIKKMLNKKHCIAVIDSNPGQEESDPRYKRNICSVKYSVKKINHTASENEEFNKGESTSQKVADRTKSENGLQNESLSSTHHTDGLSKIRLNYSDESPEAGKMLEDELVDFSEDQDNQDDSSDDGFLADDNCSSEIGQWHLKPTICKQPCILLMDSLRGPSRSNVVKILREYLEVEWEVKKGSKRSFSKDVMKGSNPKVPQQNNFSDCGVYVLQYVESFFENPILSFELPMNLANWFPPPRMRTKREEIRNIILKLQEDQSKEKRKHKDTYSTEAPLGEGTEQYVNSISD
SENP8 confirm – confirmation of human SENP8 protease inhibitors. shares compounds with SENP7 inh. Recombinant SENP8, Z-RLRGG-aminoluciferin luminescence, 60 min. inhibition, % at 12.5 µM. 6,200 compounds, 40% hits;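 active = mean inhibition across replicates above about 50%, limit read from the data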
SENP6 conf – confirmation of human SENP6 protease inhibitors. shares compounds with SENP7 inh. recombinant SENP6, Z-RLRGG-aminoluciferin luminescence. inhibition, % at 12.5 µM. 6,200 compounds, 58% hits. AID 488915
SENP7 confirm – human SENP7 inhibition, confirmed. recombinant SENP7, Z-RLRGG-aminoluciferin luminescence, 40 min. AID 488917. inhibition, % at 12.5 µM. 6,200 compounds, 69% hits. shares compounds with SENP7 inh
Casp3 select – inhibits human caspase-3 in SENP selectivity test; shares compounds with SENP7 inh; purified caspase-3, Z-DEVD-aminoluciferin luminescence, 60 min; inhibition, % at 12.5 µM; 6,200 compounds, 60% hits;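 active = mean inhibition above about 50%, limit read from the data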
SENP luc ctr – luminescence interference (SENP counter-screen); shares compounds with SENP7 inh; Pre-incubated SENP8/Z-RLRGG-aminoluciferin, luciferase luminescence interference; inhibition, % at 12.5 µM; 6,200 compounds, 39% hits; AID 488919;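 active = mean inhibition above about 50% when retested at one dose, limit read from the data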
Each line names hits and unclear results; the compound was inactive in the other large screens (follow-up assays come after a bar, where shown).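 Rule for the calls, unless noted: active = mean inhibition above about 50% in the one-dose retest (limit read from the data); inactive = the rest.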

Brc1ccc(-c2nc3ccccc3s2)s1	SENP8 block-2 95, SENP7 inh 96, SENP6 inh 95 | SENP8 confirm 66 | SENP6 conf 82 | SENP7 confirm 87 | Casp3 select inactive | SENP luc ctr 67
Nc1cnc(Br)cc1Br	none
COc1cc(CC(=O)N2c3ccccc3N=C(c3ccccc3)C2C(=O)NCc2ccccc2)cc(OC)c1 (stereo unspecified)	none (no result: SENP8 block-2, SENP7 inh, SENP6 inh)
Nc1ccn(CCCNCC(c2ccccc2)c2ccccc2)c(=O)n1	none (no result: SENP8 block-2, SENP7 inh, SENP6 inh)
Cc1ccc(-c2cc(C(=O)N3CCOCC3)no2)cc1	SENP7 inh 58, SENP6 inh 61 | SENP8 confirm 53 | SENP6 conf inactive | SENP7 confirm 82 | Casp3 select 81 | SENP luc ctr 55
Cc1cnc(C(=O)Nc2ccc(F)cc2)cn1	SENP7 inh 58.3, SENP6 inh 60.9 | SENP8 confirm inactive | SENP6 conf inactive | SENP7 confirm 73.6 | Casp3 select 81.2 | SENP luc ctr inactive
COc1ccc(C(=O)Nc2ccc3ccccc3c2)c(OC)c1	SENP8 block-2 87, SENP7 inh 91, SENP6 inh 87 | SENP8 confirm 91 | SENP6 conf 91 | SENP7 confirm 98 | Casp3 select 77 | SENP luc ctr 72
CN(C)c1ccc(/C=N\NC(=O)c2cccc3cc[nH]c23)cc1	SENP8 block-2 76, SENP7 inh 85, SENP6 inh 86 | SENP8 confirm 84 | SENP6 conf 82 | SENP7 confirm 95 | Casp3 select 80 | SENP luc ctr 64
CCn1c2ccc(F)cc2c2nnc(NN)nc21	none
C[C@H](CO)N1C[C@H](C)[C@H](CN(C)C(=O)c2ccccc2F)Oc2ncc(Br)cc2C1=O	none (no result: SENP8 block-2, SENP7 inh, SENP6 inh)
O=C(O)c1cc(N/N=C/C(Cl)=C/c2ccccc2)ccc1Cl	SENP8 block-2 96, SENP7 inh 89, SENP6 inh 88 | SENP8 confirm 98 | SENP6 conf 99 | SENP7 confirm 101 | Casp3 select inactive | SENP luc ctr 97
O=C(N/N=C/c1ccc(OC(=O)c2cccs2)cc1)c1ccccn1	SENP7 inh 73.8 | SENP8 confirm inactive | SENP6 conf inactive | SENP7 confirm inactive | Casp3 select inactive | SENP luc ctr inactive
O=C(Nc1nnc(-c2ccccc2F)s1)c1cccnc1	none
O=C(CC(=O)c1ccccc1)Nc1cccc([N+](=O)[O-])c1	none (no result: SENP8 block-2, SENP7 inh, SENP6 inh)
Cc1cc2nn(-c3ccccc3)nc2cc1NC(=O)c1cccs1	none
O=C(/C=C/Nc1ccccc1Br)c1ccccn1	SENP8 block-2 96, SENP7 inh 100, SENP6 inh 97 | SENP8 confirm inactive | SENP6 conf 100 | SENP7 confirm 103 | Casp3 select 97 | SENP luc ctr 89
O=C1Nc2ccccc2C1=Nc1ccc2[nH]c3ccccc3c2c1	none (no result: SENP8 block-2, SENP7 inh, SENP6 inh)
Cc1cc(N2CCCCC2)n2ncc(-c3ccccc3)c2n1	SENP7 inh 53, SENP6 inh 50 | SENP8 confirm inactive | SENP6 conf inactive | SENP7 confirm 75 | Casp3 select inactive | SENP luc ctr inactive
Cc1cc(=O)n2[nH]c(N)c(N=Nc3ccccc3)c2n1	none (no result: SENP8 block-2, SENP7 inh, SENP6 inh)
O=C(Nc1ccc2c(c1)OCO2)Nc1ccc(F)cc1F	SENP8 block-2 73, SENP7 inh 90, SENP6 inh 90 | SENP8 confirm 76 | SENP6 conf 76 | SENP7 confirm 98 | Casp3 select 89 | SENP luc ctr 86

Screening results deposited in PubChem BioAssay by Sanford-Burnham Center for Chemical Genomics.
